ChEMBL document CHEMBL1156719, “Synthesis and structure-activity relationship studies of theophylline analogs on population responses in the rat hippocampus in vitro” (Bioorg Med Chem, 2008)
Blank lines part the entries; values can stand above or below the compound they belong to.

Legend:
Hippocampus [1] = assay: Cognitive enhancing effect in Sprague-Dawley rat hippocampal CA1 region assessed as increase in amplitude of populations spikes at 1 uM; format: functional
In short: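 Male Sprague-Dawley rats (75–150 g) anesthetized with halothane and decapitated. 400 µm coronal hippocampal slices cut in ice-cold carbogenated aCSF, then held 1 h at room temperature. Extracellular field recording of evoked population spikes in CA1. After at least 15 min of stable baseline, analogs (10 mM DMSO stocks, diluted ≥1000-fold in aCSF) were bath-perfused. Amplitude normalized to the mean of 4–5 pre-drug responses.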

Hippocampus [2] = assay: Cognitive enhancing effect in Sprague-Dawley rat hippocampal CA1 region assessed as increase in amplitude of populations spikes at 10 uM; format: functional
In short: (§1)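 Male Sprague–Dawley rats (75–150 g) were halothane-anesthetized and decapitated. Coronal hippocampal slices were cut in ice-cold carbogenated aCSF and rested 1 h at room temperature. Extracellular field PS were recorded in CA1 after at least 15 min of stable baseline. Compound (10 mM DMSO stock, diluted ≥1000-fold in aCSF) was bath-perfused, then washed out. Amplitude was normalized to the mean of 4–5 pre-drug responses; mean ± SE, paired t-test.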

Hippocampus [3] = assay: Cognitive enhancing effect in Sprague-Dawley rat hippocampal CA1 region assessed as increase in amplitude of populations spikes at 10 uM after 20 mins of compound wash out; format: functional; in short: as §1
Hippocampus [4] = assay: Cognitive enhancing effect in Sprague-Dawley rat hippocampal CA1 region assessed as increase in amplitude of populations spikes; format: functional, tissue-based; in short: as §1
Hippocampus [5] = assay: Cognitive enhancing effect in Sprague-Dawley rat hippocampal CA1 region assessed as increase in amplitude of populations spikes at 10 uM in presence of atropine; format: functional
In short: (§2)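 CA1 field PS were recorded extracellularly in coronal hippocampal slices from male Sprague–Dawley rats (75–150 g), kept in carbogenated aCSF. Receptor antagonists (d-tubocurarine, atropine, CGP55845 or 8-cyclopentyl-theophylline) were bath-perfused together with the compound, which was diluted ≥1000-fold from a 10 mM DMSO stock. PS amplitude was normalized to the mean of 4–5 responses before drug; mean ± SE, Student's t-test.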

Hippocampus [6] = assay: Cognitive enhancing effect in Sprague-Dawley rat hippocampal CA1 region assessed as amplitude of populations spikes at 10 uM in presence of d-tubocurarine; format: functional; in short: as §2
Hippocampus [7] = assay: Cognitive enhancing effect in Sprague-Dawley rat hippocampal CA1 region assessed as increase in amplitude of populations spikes at 10 uM in presence of CGP-55845 relative to basal level; format: functional; in short: as §2
Hippocampus [8] = assay: Cognitive enhancing effect in Sprague-Dawley rat hippocampal CA1 region assessed as increase in amplitude of populations spikes at 10 uM in presence of CPT relative to basal level; format: functional; in short: as §2
Hippocampus [9] = assay: Cognitive enhancing effect in Sprague-Dawley rat hippocampal CA1 region assessed as increase in amplitude of populations spikes at 100 uM; format: functional
Hippocampus [10] = assay: Decrease in amplitude of populations spikes in Sprague-Dawley rat hippocampal CA1 region at 10 uM; format: functional; set-up: scale not given: the % may be the effect or the level left; in short: as §1
Hippocampus [11] = assay: Decrease in amplitude of populations spikes in Sprague-Dawley rat hippocampal CA1 region at 10 uM after 10 mins of compound wash out; format: functional; set-up: scale not given: the % may be the effect or the level left; in short: as §1
Hippocampus [12] = assay: Decrease in amplitude of populations spikes in Sprague-Dawley rat hippocampal CA1 region; format: functional, tissue-based; in short: as §1

SMILES: CC[C@@]1(O)C(=O)OCc2c1cc1n(c2=O)Cc2cc3ccccc3nc2-1 [CAMPTOTHECIN]
Activity (Hippocampus [1]): 51.6%

SMILES: Cn1c(=O)c2c(ncn2CC(=O)N2CCCCCC2=O)n(C)c1=O
Activity (Hippocampus [2]): 42.4%

SMILES: Cn1c(=O)c2c(ncn2CC(=O)N2CCCC2=O)n(C)c1=O
Activity (Hippocampus [2]): 6.4%

EC50 (Hippocampus [4]): 2000 nM
SMILES: Cn1c(=O)c2c(ncn2CCCC(=O)N2CCCCCC2=O)n(C)c1=O
Activity (Hippocampus [2]): 56.5%
Activity (Hippocampus [3]): 45.8%
Activity (Hippocampus [4]): Dose-dependent effect
Activity (Hippocampus [5]): 0.2%
Activity (Hippocampus [6]): -2.5%
Activity (Hippocampus [7]): 32.7%
Activity (Hippocampus [8]): 47.9%

SMILES: COc1cc2c3cc1Oc1cc(ccc1O)C[C@@H]1c4c(cc(OC)c(O)c4Oc4ccc(cc4)C[C@@H]3N(C)CC2)CC[N+]1(C)C.[Cl-]
Activity (Hippocampus [9]): 1.8%

SMILES: Cn1c(=O)c2c(ncn2CCCC(=O)N2CCCC2=O)n(C)c1=O
Activity (Hippocampus [2]): 6.4%

SMILES: Cn1c(=O)c2c(ncn2CCC(=O)N2CCCCCC2=O)n(C)c1=O
Activity (Hippocampus [2]): 40.9%

SMILES: C[C@H](NC[C@H](O)CP(=O)(O)Cc1ccccc1)c1ccc(Cl)c(Cl)c1
Activity (Hippocampus [1]): 53.8%

EC50 (Hippocampus [12]): 60 nM
SMILES: Cn1c(=O)c2c(ncn2CCCC(=O)N2CCCCC2=O)n(C)c1=O
Activity (Hippocampus [10]): -25.9%
Activity (Hippocampus [11]): 91.1%
Activity (Hippocampus [12]): Dose-dependent effect
Activity (Hippocampus [7]): 10.6%
Activity (Hippocampus [8]): -27.6%
